Source: PubChem BioAssay (several laboratories)
TAAR1 ag – human TAAR1 agonism | activation, % at 3 µM | AID 624467 | 0.99% of 360,000 active | CHO RD-HGA16 TAAR1, Fluo-8 calcium fluorescence; vehicle wells 0%, saturating PEA agonist 100% | Q96RJ0;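 active = activation above the mean activation of all test compounds in the run plus 3 SD, cut at about 38% in these data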
Target sequence (Q96RJ0 whole entry, looked up): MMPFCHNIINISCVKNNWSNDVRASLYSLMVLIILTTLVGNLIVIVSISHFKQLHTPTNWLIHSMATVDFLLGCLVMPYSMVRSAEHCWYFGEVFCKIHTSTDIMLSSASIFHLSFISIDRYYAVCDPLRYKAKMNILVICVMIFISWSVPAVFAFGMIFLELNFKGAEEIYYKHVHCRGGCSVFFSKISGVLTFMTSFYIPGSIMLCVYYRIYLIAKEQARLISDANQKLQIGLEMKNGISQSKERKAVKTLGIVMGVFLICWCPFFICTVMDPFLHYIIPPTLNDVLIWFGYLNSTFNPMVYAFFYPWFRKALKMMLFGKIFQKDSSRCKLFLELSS
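System: CHO-derived RD-HGA16 cells with stable Gα16 and human TAAR1 / Times: 17-24 h plating, Fluo-8 75 min 37 °C, 30 min RT / Technique: calcium-sensitive Fluo-8 signal, excitation 470-495, emission 515-575 nm / Measure: % activation relative to PEA EC100 response / Benchmarks: DMSO and PEA EC100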
TRPML3 agonist – agonists of human TRPML3 channel; Q8TDD5; HEK293 TRPML3-YFP, Fluo-8 calcium fluorescence; 100% = the carbachol control signal; activation, % at 3 µM; 0.29% of 220,000 active; AID 1448;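 active = activation above its plate's cutoff, the mean activation of the plate's test wells plus 3 SD, cut at about 12% in these data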;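 note: 0% = DMSO only wells and 100% = carbachol wells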
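Test system: HEK293 cells stably carrying human TRPML3-YFP; Doses: single dose, 3 µM final nominal compound, 0.3% DMSO final; Schedule: dye loading 1 h 37 °C then 30 min ambient, 125 s read; Technique: Fluo-8 calcium fluorescence; Benchmarks: high control carbachol 87 µM, low control DMSO.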
GPR7 antagonist – antagonists of human GPR7 (neuropeptides B/W receptor 1). 1.1% of 290,000 active. inhibition, % at 4.4 µM. GPR7-expressing cells, fluorescence antagonist assay. AID 1861; in the data active = inhibition above about 16%, passing the limit was not always enough;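 note: cells stimulated with the agonist NPW; 0% = agonist with vehicle and 100% = vehicle without agonist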
Target sequence (P48145 whole entry, looked up): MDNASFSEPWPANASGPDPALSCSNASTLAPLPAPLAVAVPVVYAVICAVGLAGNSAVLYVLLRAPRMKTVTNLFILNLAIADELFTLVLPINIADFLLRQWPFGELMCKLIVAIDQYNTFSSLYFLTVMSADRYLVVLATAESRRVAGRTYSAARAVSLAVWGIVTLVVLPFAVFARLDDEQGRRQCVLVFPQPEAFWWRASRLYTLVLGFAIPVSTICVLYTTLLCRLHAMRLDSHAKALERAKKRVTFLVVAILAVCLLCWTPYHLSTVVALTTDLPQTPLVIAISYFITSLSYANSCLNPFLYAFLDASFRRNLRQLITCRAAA
LANA-H2B inh – blocks KSHV LANA binding to histone H2A/H2B; 0.6% of 320,000 active; cell-free LANA-H2A/H2B peptide, fluorescence polarization; Q9QR71; inhibition, % (test concentration not listed); AID 2629; in the data active = inhibition mostly above about 10%, no sharp cut-off; inactive = mostly below about 6.7%
TRPN1 ag – activates the zebrafish TRPN1 channel; HEK293 zebrafish TRPN1-YFP, Fluo-8 calcium fluorescence; 100% = response to 87 µM carbachol; activation, % at 3 µM; 0.18% of 220,000 active;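 active = activation above its plate's cutoff, the mean activation of test wells on that plate plus 3 SD, cut at about 19% in these data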;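 note: 0% = DMSO alone and 100% = 87 µM carbachol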
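System: zebrafish TRPN1-YFP in HEK293 cells / Dosing: 3 µM single point / Timing: dye loading 1 h at 37 °C, then 30 min room temperature / Signal: Fluo-8 calcium fluorescence, excitation 470-495 nm, emission 515-575 nm / Read-out basis: percent activation from peak over basal fluorescence ratio, control-normalized / Control set: high carbachol 87 µM, low DMSO alone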
TAAR1 antagonist – human TAAR1 antagonism; 1.5% of 360,000 active; inhibition, % at 3 µM; CHO RD-HGA16 TAAR1, Fluo-8 calcium fluorescence, antagonist; Q96RJ0;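 active = inhibition above a per-plate cutoff, the mean inhibition of test compounds on that plate plus 3 SD, cut at about 49% in these data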;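 note: 0% = DMSO plus EC80 beta-PEA response and 100% = DMSO alone without agonist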
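System: RD-HGA16 CHO cells with stable hTAAR1 and Gα16 | Probe or stimulus: EC80 β-phenethylamine stimulus | Dosing: 3 µM, single point | Times: Dye loading 75 min at 37 °C, then 30 min room temperature | Measured by: Fluo-8 calcium-sensitive fluorescence | Read-out basis: % inhibition of agonist calcium response | Replicates: n of 1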
Starred values were filed as active, the others as inactive; / = not tested or not shown; + = active, no number. Rows were chosen to be rich in hits. Some 3.4% of all compounds tested hit in one or more screens of this group.

SMILES	TAAR1 ag	TRPML3 agonist	GPR7 antagonist	LANA-H2B inh	TRPN1 ag	TAAR1 antagonist
COc1ccc2[nH]c3c(NCCC4=CCCCC4)ncnc3c2c1	11	9	23*	/	20*	37
CON(C)C(=O)[C@H]1C[C@@H]2[C@H](C[C@@H](c3ccccc3)[C@H]1C)N(c1ccc(F)cc1)C(=O)N2CCCOc1ccccc1	0	/	/	/	/	3
CS(=O)(=O)c1cccc(C(=O)N(CCc2ccccc2)Cc2cccs2)c1	38*	/	7	-3	/	-12
CC(C)(C)NC(=O)C1CCC(CNS(=O)(=O)c2cccc3nsnc23)CC1 (stereo not given)	42*	/	-15	-3	/	76*
CC1=[N+](C)c2c(ccc3cccnc23)C1(C)C	11	2	28*	/	3	28
O=C(C1=C(O)C(=O)N(CC2CCCO2)C1c1ccccc1)c1ccco1 (stereo not given)	0	/	-11	-2	/	7
COCCN1Cc2cccc(C(=O)Nc3cccc(OC)c3)c2C1=O	14	0	10	-10	1	3
CC(C)(C)C(=O)Nc1ccnn1C1CCN(C(=O)c2ccc(Cl)cc2F)CC1	2	/	-16	26*	/	-12
O=C(CCn1c(=S)oc2ccccc21)Nc1cccc(F)c1	0	-1	1	129*	-1	5
O=C(CC1CC2CCC1C2)N1CCN(S(=O)(=O)c2ccc(F)cc2)CC1 (stereo not given)	2	/	/	/	/	8
O=C1C(=Cc2cccn2-c2ccccc2)C(=O)c2ccccc21	6	0	11	127*	1	14
O=[N+]([O-])c1cccc(-c2nc(-c3ccccc3)c(-c3cccs3)[nH]2)c1	5	0	0	3	-1	58*
Oc1cccc(N2CCN(c3cccc(O)c3)CC2)c1	4	/	/	/	/	-9
COc1ccc(O)c(/C=N/Nc2nc3ccccc3[nH]2)c1	42*	0	-21	3	-1	12
CC1CCCC(NC(=O)COC(=O)c2cccs2)C1C (stereo not given)	7	/	/	1	/	-9
CCCNC(=O)COc1ccc(S(=O)(=O)Nc2ccc(C)cc2)cc1	40*	2	5	/	4	-24
CCn1c(-c2ccc(N)cc2)nc2ccccc21	0	0	-12	7	0	15
CCOC(=O)c1c(C)[nH]c(C)c1C(=O)COC(=O)Cc1ccc(OC)c(OC)c1	1	/	/	-2	/	-11
COc1ccc2nc(NC(=O)Cn3cnc4ccccc4c3=O)sc2c1	-1	0	-2	177*	1	-28
COc1ccccc1CNC(=O)[C@H](C)NC(=O)C1CCN(C(=O)[C@@H](N)CC(C)C)CC1	1	/	-12	2	/	-26
CCc1ccc(/C=C/C(=O)c2cc(Br)ccc(=O)c2O)cc1	27	0	-10	-7	-1	32
CCOc1ccc(C(=O)Nc2ccc(S(=O)(=O)N3C[C@@H]4C[C@@H](C3)c3cccc(=O)n3C4)cc2)cc1	1	/	/	17*	/	12
Cc1ccc(NC(=O)C(C)OC(=O)COc2cccc(C(F)(F)F)c2)cc1 (stereo not given)	-1	/	/	19*	/	10
COc1ccc(C2C(C(=O)c3ccco3)=C(O)C(=O)N2CC2CCCO2)cc1OC (stereo not given)	-4	/	-11	19*	/	-5
C[C@@H]1COc2cc(N3CCOCC3)ccc2S(=O)(=O)N1	2	/	/	/	/	-19
SMILES	TAAR1 ag	TRPML3 agonist	GPR7 antagonist	LANA-H2B inh	TRPN1 ag	TAAR1 antagonist
CC(C)(C)NCCC(O)c1cc(C(F)(F)F)nc2c(C(F)(F)F)cccc12 (stereo not given)	38*	/	/	/	/	15
N#Cc1cc2c([nH]c1=S)CCCC2	2	0	10	3	1	5
Cc1[nH]c2ccc(C(=O)N3CCN(c4ccccn4)CC3)cc2c1C	8	/	8	-1	/	-10
CCOC(=O)C1CCCN(C(=O)c2cc3nc(-c4cccc(OC)c4)cc(C(F)(F)F)n3n2)C1 (stereo not given)	6	0	-16	2	-2	63*
Nc1ncnc2c(C3OC(CO)C(O)C3O)c[nH]c12 (stereo not given)	1	/	/	/	/	-12
COc1ccc(C2CC3(CC(C)(C)NC(SC)=N3)Oc3cc(O)cc(C)c32)cc1 (stereo not given)	51*	1	8	-1	1	5
C=CCC[C@H](Cc1ccc(F)cc1)C(=O)O[C@H](CNC(=O)[C@@H](CC=C)CC(=O)N(CCO)Cc1ccccc1)c1ccccc1	8	/	/	71*	/	56*
CCC/C(=N/NC(=O)c1cccc(Cl)c1)c1ccccc1	-1	0	-10	14*	2	-5
COc1nc(=O)n(C2C=CC(=O)O2)cc1F (stereo not given)	4	/	/	/	/	-22
O=C(/C=C/c1ccccc1)NC(=S)NNC(=O)Cc1cccs1	53*	2	-3	-5	3	2
COc1ccc(COc2cc(-c3cccc(OC)c3)nc3ccc(NC(=O)c4ccc(Cl)cc4)cc23)cc1	8	1	-6	4	2	26
COc1ccc(C2CC(=O)C(c3ccc(Cl)c(Cl)c3)=CN2Cc2ccccc2)cc1 (stereo not given)	5	/	/	/	/	-5
F[B-](F)(F)c1cncnc1	1	/	/	/	/	-8
O=C(CCn1c(=S)oc2ccccc21)Nc1cccc(O)c1	4	0	-8	2	-1	-6
CCN=C(Nc1ccc2c(c1)OCO2)SC1CC(=O)N(c2ccc(OC)cc2)C1=O (stereo not given)	13	1	-15	-5	1	50*
CC(C)NS(=O)(=O)c1ccc(CCC(=O)Nc2cc(Cl)ccc2Oc2ccccc2)cc1	/	0	5	-1	0	/
COc1ccccc1CNC(=O)COc1cc2c(c3oc(=O)cc(C)c13)CCC(C)(C)O2	4	/	18	-10	/	53*
Cc1cccc(NC(=S)N(C)C)c1C	1	1	-7	1	1	-38
Cc1cc[n+](-c2[nH]c(=O)sc2/C=N/NC([S-])=Nc2ccccc2)cc1C	12	3	-11	/	3	-2
Cc1cc(=O)n(Nc2ccccc2)c(O)c1C#N	0	/	/	/	/	-24
CC(=O)c1sc(NC(=O)CN2C(=O)NC3(CCCC3)C2=O)nc1-c1ccccc1	1	/	/	18*	/	6
CCOC(=O)c1c(C)nc2sc(C(=O)Nc3ccc(C(C)=O)cc3)c(N)c2c1-c1ccc(OC)cc1	3	0	-21	-1	0	55*
